Data: ChEMBL document CHEMBL1142521 (J Med Chem, 2008)

What was measured:
[1] = Chemical stability in Bronsted and Lewis acid; type: physicochemical
[2] = Inhibition of Hedgehog pathway-dependent oxysterol-induced mouse C3 H10T1/2 cell differentiation assessed as alkaline phosphatase production after 72 hrs; type: functional, cell-based; conditions: C3H 10T1/2, 72 h
Outline: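 Murine progenitor C3H10T1/2 cells were induced with oxysterol to differentiate into osteoblasts in culture, and Hh pathway inhibition was taken as the effect on this differentiation. The number of determinations is reported per value.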

[3] = Chemical stability in simulated gastric fluid after 60 mins; type: physicochemical; conditions: read-out: Stability
Outline: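 Test material incubated in simulated gastric fluid for 60 min; read-out is the percentage of parent compound remaining.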

[4] = test system: Mus musculus; assay: Volume of distribution in CD1 mouse at 5 mg/kg, po by LC-MS/MS analysis; type: ADME, organism-based; parameters: dose 5 mg/kg, route oral; conditions: in vivo
Outline: (§1)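 Hydrochloride salt was dissolved in sterile water for injection containing 30% (w/w) 2-hydroxypropyl-β-cyclodextrin and given to CD-1 mice intravenously and orally. Plasma was sampled at selected time points, proteins were precipitated, and drug levels were quantified by LC-MS/MS.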

[5] = Oral bioavailability in CD1 mouse at 5 mg/kg by LC-MS/MS analysis; type: ADME, organism-based; conditions: in vivo; outline: as §1
[6] = Elimination half life in CD1 mouse at 5 mg/kg, po by LC-MS/MS analysis; type: ADME, organism-based; parameters: dose 5 mg/kg, route oral; conditions: in vivo, read-out: beta t1/2 (converted); outline: as §1

SMILES	EC50 [2]	further results
C[C@@H]1CN[C@H]2[C@@H](C)[C@@]3(CC[C@H]4[C@@H]5CC=C6C[C@@H](O)CC[C@]6(C)[C@H]5C[C@@]45C[C@]53C)O[C@@H]2C1 [CYCLOPROPYL CYCLOPAMINE]	> 2000 nM	Stability [1]: Stable
CC1=C2C[C@H]3[C@@H](CCC4=CC(=O)CC[C@@]43C)[C@@H]2CC[C@@]2(C1)O[C@@H]1C[C@H](C)CN(CCNC(=O)CCCCCNC(=O)CCc3ccccc3)[C@H]1[C@H]2C	10 nM	
COCCOCCN1C[C@@H](C)C[C@H]2O[C@]3(CC[C@@H]4C(=C(C)C3)C[C@H]3[C@H]4CCC4=CC(=O)CC[C@@]43C)[C@H](C)[C@@H]21	400 nM	
CC1=C2C[C@H]3[C@@H](CCC4=CC(=O)CC[C@@]43C)[C@@H]2CC[C@@]2(C1)O[C@@H]1C[C@H](C)CN(C)[C@H]1[C@H]2C	400 nM	
C[C@H]1C[C@H]2O[C@]3(CC[C@H]4[C@@H]5CC=C6C[C@@H](O)CC[C@]6(C)[C@H]5C[C@@]45C[C@]53C)[C@H](C)[C@@H]2N(C(=O)OCC2c3ccccc3-c3ccccc32)C1		Stability [1]: Stable
CC1=C2C[C@H]3[C@@H](CCC4=CC(=O)CC[C@@]43C)[C@@H]2CC[C@@]2(C1)O[C@@H]1C[C@H](C)CN(CCOCCO)[C@H]1[C@H]2C	> 1000 nM	
CC1=C2C[C@H]3[C@@H](CC=C4C[C@@H](O)CC[C@@]43C)[C@@H]2CC[C@]12O[C@@H]1C[C@H](C)CN[C@H]1[C@H]2C [CYCLOPAMINE]	170 nM	remaining at 1 h [3]: 60%
CC1=C2C[C@H]3[C@@H](CCC4=CC(=O)CC[C@@]43C)[C@@H]2CC[C@@]2(C1)O[C@@H]1C[C@H](C)CN(CCCl)[C@H]1[C@H]2C	> 2500 nM	
CC1=C2C[C@H]3[C@@H](CCC4=CC(=O)CC[C@@]43C)[C@@H]2CC[C@@]2(C1)O[C@@H]1C[C@H](C)CN(O)[C@H]1[C@H]2C	800 nM	
CC1=C2C[C@H]3[C@@H](CCC4=CC(=O)CC[C@@]43C)[C@@H]2CC[C@@]2(C1)O[C@@H]1C[C@H](C)CN(CCNC(=O)CCc3ccccc3)[C@H]1[C@H]2C	20 nM	
CC(=O)N1C[C@@H](C)C[C@H]2O[C@]3(CC[C@@H]4C(=C(C)C3)C[C@H]3[C@H]4CCC4=CC(=O)CC[C@@]43C)[C@H](C)[C@@H]21	120 nM	
CC1=C2C[C@H]3[C@@H](CCC4=CC(=O)CC[C@@]43C)[C@@H]2CC[C@@]2(C1)O[C@@H]1C[C@H](C)CN(Cc3ccccc3)[C@H]1[C@H]2C	> 2000 nM	
CC1=C2C[C@H]3[C@@H](CCC4=CC(=O)CC[C@@]43C)[C@@H]2CC[C@@]2(C1)O[C@@H]1C[C@H](C)CN[C@H]1[C@H]2C	200 nM	remaining at 1 h [3]: 98%
CC1=C2C[C@H]3[C@@H](CCC4=CC(=O)CC[C@@]43C)[C@@H]2CC[C@@]2(C1)O[C@@H]1C[C@H](C)CN[C@H]1[C@H]2C.Cl		Vd [4]: 18 L/kg; bioavailability [5]: 80%; half-life [6]: 3.2 h
CC1=C2C[C@H]3[C@@H](CC=C4C[C@@H](O)CC[C@@]43C)[C@@H]2CC[C@@]2(C1)O[C@@H]1C[C@H](C)CN[C@H]1[C@H]2C	> 2500 nM	
